# ChEMBL document CHEMBL1125330, “N-substituted pyrazino[2,3-c][1,2,6]thiadiazine 2,2-dioxides. A new class of diuretics” (J Med Chem, 1992)
# What was measured:
# Rattus norvegicus [1] = experiment: Urinary sodium 6 hr after the compound was administered 10 mg/kg po in rat; type: ADME, organism-based, Urine; set-up: dose 10 mg/kg, route oral; conditions: in vivo
# Method in brief: (§1)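 Onset and duration study in fasted, water-loaded male Sprague-Dawley rats housed two per metabolic cage, six pairs per group. Single oral dose given, then water 2.5 mL/100 g po. Urine volume and sodium (flame photometry) measured over 0-1, 1-2, 2-3, 3-4 and 4-6 h intervals. Mean values compared with vehicle by Student t-test.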
# Rattus norvegicus [2] = experiment: Mean Chlorine excretion in rats when compound administered at 20 mg/kg po and vehicle dosed at 67.18 umol/kg; type: ADME, organism-based; set-up: dose 20 mg/kg, route oral; conditions: in vivo
# Method in brief: (§2)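 Male Sprague-Dawley rats (HC/CFY, 175-200 g), no food or water for 18 h before and during the test. Single gavage dose (2.5-160 mg/kg; vehicle 1% carboxymethyl cellulose/0.1% Tween 80, 0.5 mL/100 g bw), then distilled water 2.5 mL/100 g bw po. Individual metabolic cages, 6 h urine. K+ by flame photometry, Cl- colorimetric, as mequiv/6 h/kg bw; unpaired Student t-test vs control.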
# Rattus norvegicus [3] = experiment: Mean sodium excretion in rats when compound administered at 20 mg/kg po and vehicle dosed at 67.18 umol/kg; type: ADME, organism-based; set-up: dose 20 mg/kg, route oral; conditions: in vivo
# Method in brief: (§3)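 Male Sprague-Dawley rats (HC/CFY, 175-200 g) fasted and water-deprived 18 h before and during the test. Dosed by gavage at 2.5-160 mg/kg in 1% carboxymethyl cellulose/0.1% Tween 80, 0.5 mL/100 g bw. Immediately hydrated with water (2.5 mL/100 g bw, po). Urine collected 6 h in metabolic cages; Na+ and K+ by flame photometry; mean mequiv/6 h/kg bw; nonpaired Student t-test.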
# Rattus norvegicus [4] = experiment: Mean urinary output in rats when compound administered at 0 mg/kg po and vehicle dosed at 0 umol/kg; type: ADME, organism-based, Urine; set-up: dose 0 mg/kg, route oral; conditions: in vivo
# Method in brief: (§4)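 Water-loaded male Sprague-Dawley rats (HC/CFY, 175-200 g) fasted and without water for 18 h. Oral gavage of 2.5-160 mg/kg in 1% CMC with 0.1% Tween 80, then distilled water 2.5 mL/100 g po. Urine collected 6 h in metabolic cages, mean output in mL/6 h/kg bw. Unpaired Student t-test against vehicle; dose-response by linear regression.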
# Rattus norvegicus [5] = experiment: Volume of urine 4 hr after the compound was administered 10 mg/kg po in rat; type: ADME, organism-based; set-up: dose 10 mg/kg, route oral; conditions: in vivo
# Method in brief: (§5)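 Onset/duration protocol: male Sprague-Dawley rats (HC/CFY, 175-200 g), food and water withdrawn for 18 h before and during the test. Single gavage dose in 1% carboxymethyl cellulose/0.1% Tween 80 (0.5 mL/100 g bw), then distilled water load (2.5 mL/100 g bw po). Two rats per metabolic cage, six pairs per group. Urine collected at 0-1, 1-2, 2-3, 3-4 and 4-6 h; Na+ by flame photometry. Vehicle controls; nonpaired Student t-test.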
# Rattus norvegicus [6] = experiment: Mean sodium excretion in rats when compound administered at 10 mg/kg po and vehicle dosed at 33.59 umol/kg; type: ADME, organism-based; set-up: dose 10 mg/kg, route oral; conditions: in vivo; method in brief: as §3
# Rattus norvegicus [7] = experiment: Urinary sodium 3h after the compound was administered 10 mg/kg po in rat; type: ADME, organism-based, Urine; set-up: dose 10 mg/kg, route oral; conditions: in vivo; method in brief: as §1
# Rattus norvegicus [8] = experiment: Volume of urine 1 hr after the compound was administered 10 mg/kg po in rat; type: ADME, organism-based; set-up: dose 10 mg/kg, route oral; conditions: in vivo; method in brief: as §5
# Rattus norvegicus [9] = experiment: Mean Chlorine excretion in rats when compound administered at 10 mg/kg po and vehicle dosed at 33.59 umol/kg; type: ADME, organism-based; set-up: dose 10 mg/kg, route oral; conditions: in vivo; method in brief: as §2
# Rattus norvegicus [10] = experiment: Mean sodium excretion in rats when compound administered at 2.5 mg/kg po and vehicle dosed at 8.4 umol/kg; type: ADME, organism-based; set-up: dose 2.5 mg/kg, route oral; conditions: in vivo; method in brief: as §3
# Rattus norvegicus [11] = experiment: Mean sodium excretion in rats when compound administered at 80 mg/kg po and vehicle dosed at 268.71 umol/kg; type: ADME, organism-based; set-up: dose 80 mg/kg, route oral; conditions: in vivo; method in brief: as §3
# Rattus norvegicus [12] = organism: Rattus norvegicus; experiment: Dose required to produce increase in 50 % in urine production vs control groups; type: functional; conditions: Rattus norvegicus, Urine
# Method in brief: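 Male Sprague-Dawley rats (HC/CFY, 175-200 g), fasted and water-deprived 18 h before and during the test. Compound dosed by gavage in 1% carboxymethyl cellulose/0.1% Tween 80, then water load 2.5 mL/100 g bw po. Urine collected 6 h in metabolic cages; Na+ by flame photometry. Effective doses vs vehicle controls derived by linear regression of dose-response data.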
# Rattus norvegicus [13] = experiment: Mean potassium excretion in rats when compound administered at 80 mg/kg po and vehicle dosed at 268.71 umol/kg; type: ADME, organism-based; set-up: dose 80 mg/kg, route oral; conditions: in vivo; method in brief: as §3
# Rattus norvegicus [14] = experiment: Post dosing time interval of maximum activity; type: functional
# Method in brief: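 Interval of peak activity taken from timed urine collections (0-1, 1-2, 2-3, 3-4, 4-6 h) after a single oral dose in water-loaded fasted rats, […]. Urine volume and Na+ excretion followed over time.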
# Rattus norvegicus [15] = experiment: Mean Chlorine excretion in rats when compound administered at 80 mg/kg po and vehicle dosed at 268.71 umol/kg; type: ADME, organism-based; set-up: dose 80 mg/kg, route oral; conditions: in vivo; method in brief: as §2
# Rattus norvegicus [16] = experiment: Mean potassium excretion in rats when compound administered at 20 mg/kg po and vehicle dosed at 67.18 umol/kg; type: ADME, organism-based; set-up: dose 20 mg/kg, route oral; conditions: in vivo; method in brief: as §2
# Rattus norvegicus [17] = experiment: Mean urinary output in rats when compound administered at 10 mg/kg po and vehicle dosed at 33.59 umol/kg; type: ADME, organism-based, Urine; set-up: dose 10 mg/kg, route oral; conditions: in vivo; method in brief: as §4
# Rattus norvegicus [18] = experiment: Mean urinary output in rats when compound administered at 80 mg/kg po and vehicle dosed at 268.71 umol/kg; type: ADME, organism-based, Urine; set-up: dose 80 mg/kg, route oral; conditions: in vivo; method in brief: as §4
# Rattus norvegicus [19] = experiment: Mean potassium excretion in rats when compound administered at 0 mg/kg po and vehicle dosed at 0 umol/kg; type: ADME, organism-based; set-up: dose 0 mg/kg, route oral; conditions: in vivo; method in brief: as §2
# Rattus norvegicus [20] = experiment: Mean potassium excretion in rats when compound administered at 5 mg/kg po and vehicle dosed at 16.79 umol/kg; type: ADME, organism-based; set-up: dose 5 mg/kg, route oral; conditions: in vivo; method in brief: as §3
# Rattus norvegicus [21] = experiment: Mean Chlorine excretion in rats when compound administered at 2.5 mg/kg po and vehicle dosed at 8.4 umol/kg; type: ADME, organism-based; set-up: dose 2.5 mg/kg, route oral; conditions: in vivo; method in brief: as §2
compound,measurement,setting,value
NS(=O)(=O)c1cc2c(cc1Cl)NCNS2(=O)=O [HYDROCHLOROTHIAZIDE],Urinary Na+,Rattus norvegicus [1],0.24 m equiv
same,Cl-,Rattus norvegicus [2],4.67 m equiv 6hr-1 kg-1 (body weight)-1
same,Na,Rattus norvegicus [3],3.05 m equiv 6hr-1 kg-1 (body weight)-1
same,V,Rattus norvegicus [4],24.3 ml 6hr-1 (kg of body weight)-1
same,Urine volume,Rattus norvegicus [5],2.92 mL
same,Na,Rattus norvegicus [6],2.86 m equiv 6hr-1 kg-1 (body weight)-1
same,Urinary Na+,Rattus norvegicus [7],0.17 m equiv
same,Urine volume,Rattus norvegicus [8],1.38 mL
same,Cl-,Rattus norvegicus [9],4.44 m equiv 6hr-1 kg-1 (body weight)-1
same,Na,Rattus norvegicus [10],2.14 m equiv 6hr-1 kg-1 (body weight)-1
same,Na,Rattus norvegicus [11],3.19 m equiv 6hr-1 kg-1 (body weight)-1
same,ED50,Rattus norvegicus [12],4.86 mg/kg
same,K,Rattus norvegicus [13],1.57 m equiv 6hr-1 kg-1 (body weight)-1
same,Time,Rattus norvegicus [14],2 h
same,Cl-,Rattus norvegicus [15],4.88 m equiv 6hr-1 kg-1 (body weight)-1
same,K,Rattus norvegicus [16],1.43 m equiv 6hr-1 kg-1 (body weight)-1
same,V,Rattus norvegicus [17],39.01 ml 6hr-1 (kg of body weight)-1
same,V,Rattus norvegicus [18],47.06 ml 6hr-1 (kg of body weight)-1
same,K,Rattus norvegicus [19],0.53 m equiv 6hr-1 kg-1 (body weight)-1
same,K,Rattus norvegicus [20],1.23 m equiv 6hr-1 kg-1 (body weight)-1
same,Cl-,Rattus norvegicus [21],4.42 m equiv 6hr-1 kg-1 (body weight)-1
